From paper PMC3945061 (Pain, 2013)

How the values were obtained:
[1] = test system: pain / nociception; conditions: cited from earlier work
[2] = test system: SNL rats (mechanical hypersensitivity); assay: Paw withdrawal threshold; assay type: in vivo, rat; conditions: intrathecal FMRFamide 2 mM, 10 μl, n=7, 30 and 60 minutes
Method in brief: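 Male Sprague-Dawley rats (200–350 g) had the left L5 spinal nerve ligated with 6-0 silk and cut distally. They were tested 4–5 weeks later via an intrathecal PE-10 catheter inserted through the atlanto-occipital membrane, with compound diluted in saline. Ipsilateral plantar PWT was measured by the up-down method (von Frey 0.38–13.1 g, 4–6 s) using the Dixon formula. Tests ran in the morning, blinded.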

[3] = test system: rats (lower limbs); assay: Motor paralysis after intrathecal injection; assay type: in vivo, rat; conditions: intrathecal lidocaine 400 μg/20 μl
[4] = test system: DRG neurons from Mrg KO mice; assay: Calcium imaging, DRG neurons from Mrg KO mice; assay type: cell-based, mouse; conditions: capsaicin 0.5 μM, positive control, after JHU58
Method in brief: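 Mrg KO mice: 845 kb chromosome 7 deletion covering 12 Mrg genes incl. MrgC11, backcrossed to C57BL/6 at least five generations. DRGs from 3–4-week-old mice were enzyme-dissociated at 37°C, plated on poly-D-lysine/laminin coverslips, and used within 24 h. Fura-2 AM loading for 30 min in the dark at room temperature; 340/380 nm ratio imaging; bath drug application; experimenter blinded to genotype.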

## γ^2-MSH
[1]; systemic and intrathecal injections
  Effect on nociception (acute and inflammatory pain models): produce pronociceptive effects in acute pain models and contribute to heat hyperalgesia in an inflammatory pain model

## FMRFamide
[2]
  Mechanical hypersensitivity, ipsilateral PWT: inhibited mechanical hypersensitivity in the ipsilateral hindpaw of SNL rats

## CCN(CC)CC(=O)Nc1c(C)cccc1C [lidocaine]
[3]
  Motor paralysis of the lower limbs: temporary motor paralysis of the lower limbs

## COc1cc(CNC(=O)CCCC/C=C/C(C)C)ccc1O [capsaicin]
[4]
  DRG neurons from Mrg KO mice with an increase in [Ca2+]i: 32%
[1]; capsaicin
  Effect on pain, peripheral versus central application: induces burning pain in the periphery, but it inhibits pain when applied centrally
